Results taken from ChEMBL document CHEMBL2040781, “Design, synthesis, and biological evaluation of chromone-based p38 MAP kinase inhibitors” (J Med Chem, 2011).
Activity calls are given as the source filed them. The rule behind the calls is not given here.

Key:
MCF7 = assay: Antiproliferative activity against human MCF7 cells at 1 uM after 4 hrs by prestoblue cell viability assay; assay type: functional, cell-based
MDA-MB-436 = assay: Potentiation of doxorubicin-mediated cytotoxicity in p53-deficient human MDA-MB-436 cells at 1 uM after 4 hrs by prestoblue cell viability assay; assay type: functional, cell-based
[1] = target: Tyrosine-protein kinase ABL1 (Homo sapiens) (UniProt P00519); assay: Inhibition of human Abl assessed as remaining activity at 0.8 uM after 40 mins by scintillation counting
[2] = target: Mitogen-activated protein kinase kinase kinase 5 (Homo sapiens) (UniProt Q99683); assay: Inhibition of human ASK1 assessed as remaining activity at 0.8 uM after 40 mins by scintillation counting
Sequence of Mitogen-activated protein kinase kinase kinase 5 (Homo sapiens) (Q99683 whole entry): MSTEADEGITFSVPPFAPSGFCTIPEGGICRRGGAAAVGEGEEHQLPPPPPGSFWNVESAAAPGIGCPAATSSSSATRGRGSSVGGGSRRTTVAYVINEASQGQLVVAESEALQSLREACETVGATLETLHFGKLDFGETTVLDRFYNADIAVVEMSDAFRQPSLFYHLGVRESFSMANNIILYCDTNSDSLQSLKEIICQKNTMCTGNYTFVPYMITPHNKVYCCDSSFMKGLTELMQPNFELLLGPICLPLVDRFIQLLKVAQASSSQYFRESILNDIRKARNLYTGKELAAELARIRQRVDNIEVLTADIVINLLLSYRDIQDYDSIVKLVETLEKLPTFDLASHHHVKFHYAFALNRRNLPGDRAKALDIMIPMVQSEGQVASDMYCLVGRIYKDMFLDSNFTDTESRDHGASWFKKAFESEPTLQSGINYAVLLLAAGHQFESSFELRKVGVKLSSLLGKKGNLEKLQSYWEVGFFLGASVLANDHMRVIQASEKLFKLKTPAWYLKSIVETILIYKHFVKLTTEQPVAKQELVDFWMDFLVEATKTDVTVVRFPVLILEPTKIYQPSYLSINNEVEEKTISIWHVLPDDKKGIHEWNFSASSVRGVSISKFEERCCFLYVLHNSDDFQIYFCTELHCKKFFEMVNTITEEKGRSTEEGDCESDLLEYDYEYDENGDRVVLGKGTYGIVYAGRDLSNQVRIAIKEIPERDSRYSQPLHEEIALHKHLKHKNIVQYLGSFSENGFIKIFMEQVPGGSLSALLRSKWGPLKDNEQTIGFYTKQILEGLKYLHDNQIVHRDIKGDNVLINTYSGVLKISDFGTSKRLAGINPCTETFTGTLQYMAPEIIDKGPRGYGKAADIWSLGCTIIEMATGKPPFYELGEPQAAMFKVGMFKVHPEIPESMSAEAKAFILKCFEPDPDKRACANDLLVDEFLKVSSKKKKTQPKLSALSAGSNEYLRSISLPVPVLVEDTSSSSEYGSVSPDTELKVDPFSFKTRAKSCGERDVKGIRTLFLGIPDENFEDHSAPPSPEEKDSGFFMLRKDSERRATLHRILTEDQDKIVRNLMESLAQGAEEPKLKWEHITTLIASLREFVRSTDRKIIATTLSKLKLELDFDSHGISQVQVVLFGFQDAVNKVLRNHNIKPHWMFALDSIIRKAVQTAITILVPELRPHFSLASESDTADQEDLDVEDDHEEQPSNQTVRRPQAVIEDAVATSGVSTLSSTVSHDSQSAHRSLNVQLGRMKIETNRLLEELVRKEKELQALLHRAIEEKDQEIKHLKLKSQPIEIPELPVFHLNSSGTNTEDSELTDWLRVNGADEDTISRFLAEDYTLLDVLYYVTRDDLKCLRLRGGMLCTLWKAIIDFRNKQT

[3] = target: Aurora kinase A (Homo sapiens) (UniProt O14965); assay: Inhibition of human Aurora-A assessed as remaining activity at 0.8 uM after 40 mins by scintillation counting
Sequence of Aurora kinase A (Homo sapiens) (O14965 whole entry): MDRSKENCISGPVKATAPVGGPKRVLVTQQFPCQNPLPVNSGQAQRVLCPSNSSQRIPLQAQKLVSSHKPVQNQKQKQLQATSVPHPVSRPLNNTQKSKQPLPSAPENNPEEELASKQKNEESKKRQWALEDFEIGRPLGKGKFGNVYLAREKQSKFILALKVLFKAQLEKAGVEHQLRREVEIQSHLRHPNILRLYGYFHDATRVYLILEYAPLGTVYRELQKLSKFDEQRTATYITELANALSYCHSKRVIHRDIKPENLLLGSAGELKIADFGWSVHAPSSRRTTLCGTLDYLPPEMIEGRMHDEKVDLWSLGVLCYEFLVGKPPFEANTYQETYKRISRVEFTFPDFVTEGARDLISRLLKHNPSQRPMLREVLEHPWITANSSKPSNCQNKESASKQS

[4] = target: Calcium/calmodulin-dependent protein kinase type 1 (Homo sapiens) (UniProt Q14012); assay: Inhibition of human CaMKI assessed as remaining activity at 0.8 uM after 40 mins by scintillation counting
[5] = target: Cyclin-dependent kinase 2/cyclin A (Homo sapiens) (UniProt P24941+P20248+P78396); assay: Inhibition of human CDK2/cyclinA assessed as remaining activity at 0.8 uM after 40 mins by scintillation counting; assay type: protein-complex assay
[6] = target: RAF proto-oncogene serine/threonine-protein kinase (Homo sapiens) (UniProt P04049); assay: Inhibition of human RAF assessed as remaining activity at 0.8 uM after 40 mins by scintillation counting
[7] = target: Serine/threonine-protein kinase 17A (Homo sapiens) (UniProt Q9UEE5); assay: Inhibition of human DRAK1 assessed as remaining activity at 0.8 uM after 40 mins by scintillation counting
[8] = target: Eukaryotic elongation factor 2 kinase (Homo sapiens) (UniProt O00418); assay: Inhibition of human eEF-2K assessed as remaining activity at 0.8 uM after 40 mins by scintillation counting
Sequence of Eukaryotic elongation factor 2 kinase (Homo sapiens) (O00418 whole entry): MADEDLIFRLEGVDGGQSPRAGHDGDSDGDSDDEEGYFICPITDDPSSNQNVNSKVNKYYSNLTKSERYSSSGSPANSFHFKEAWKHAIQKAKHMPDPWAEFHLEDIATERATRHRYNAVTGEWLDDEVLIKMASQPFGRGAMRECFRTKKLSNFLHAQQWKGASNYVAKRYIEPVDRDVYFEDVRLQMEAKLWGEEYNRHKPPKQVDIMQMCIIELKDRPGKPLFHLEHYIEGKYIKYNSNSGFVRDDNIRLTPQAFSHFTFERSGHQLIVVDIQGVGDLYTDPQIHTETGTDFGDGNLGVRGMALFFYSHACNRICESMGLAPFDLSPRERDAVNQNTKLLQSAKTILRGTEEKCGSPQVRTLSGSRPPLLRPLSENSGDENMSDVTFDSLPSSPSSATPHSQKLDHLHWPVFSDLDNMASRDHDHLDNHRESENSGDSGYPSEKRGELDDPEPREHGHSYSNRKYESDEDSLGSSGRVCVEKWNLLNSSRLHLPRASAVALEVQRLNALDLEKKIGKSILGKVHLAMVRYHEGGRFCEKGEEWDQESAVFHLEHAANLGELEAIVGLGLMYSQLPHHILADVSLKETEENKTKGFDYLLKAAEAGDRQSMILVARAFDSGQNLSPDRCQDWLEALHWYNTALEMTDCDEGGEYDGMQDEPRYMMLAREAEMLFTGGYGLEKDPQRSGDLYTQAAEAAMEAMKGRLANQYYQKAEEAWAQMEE

[9] = target: Epidermal growth factor receptor (Homo sapiens) (UniProt P00533); assay: Inhibition of human EGFR assessed as remaining activity at 0.8 uM after 40 mins by scintillation counting
[10] = target: Ephrin type-A receptor 5 (Homo sapiens) (UniProt P54756); assay: Inhibition of human EphA5 assessed as remaining activity at 0.8 uM after 40 mins by scintillation counting
[11] = target: Ephrin type-B receptor 4 (Homo sapiens) (UniProt P54760); assay: Inhibition of human EphB4 assessed as remaining activity at 0.8 uM after 40 mins by scintillation counting
[12] = target: Inhibitor of nuclear factor kappa-B kinase subunit alpha (Homo sapiens) (UniProt O15111); assay: Inhibition of human IKKalpha assessed as remaining activity at 0.8 uM after 40 mins by scintillation counting
[13] = target: Interleukin-1 receptor-associated kinase 4 (Homo sapiens) (UniProt Q9NWZ3); assay: Inhibition of human IRAK4 assessed as remaining activity at 0.8 uM after 40 mins by scintillation counting
Sequence of Interleukin-1 receptor-associated kinase 4 (Homo sapiens) (Q9NWZ3 whole entry): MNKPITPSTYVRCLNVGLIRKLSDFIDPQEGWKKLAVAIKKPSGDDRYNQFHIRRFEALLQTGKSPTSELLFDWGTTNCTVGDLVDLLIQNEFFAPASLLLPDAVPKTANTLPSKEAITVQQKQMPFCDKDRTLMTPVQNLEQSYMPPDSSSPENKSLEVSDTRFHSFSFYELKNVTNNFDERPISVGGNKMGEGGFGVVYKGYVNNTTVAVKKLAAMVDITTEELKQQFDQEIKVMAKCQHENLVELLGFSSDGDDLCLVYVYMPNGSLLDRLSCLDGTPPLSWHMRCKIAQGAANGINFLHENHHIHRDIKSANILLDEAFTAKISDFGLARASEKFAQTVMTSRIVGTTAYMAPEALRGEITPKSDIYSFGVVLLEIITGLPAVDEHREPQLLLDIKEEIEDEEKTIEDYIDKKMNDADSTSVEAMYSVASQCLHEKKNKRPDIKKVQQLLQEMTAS

[14] = target: Tyrosine-protein kinase JAK2 (Homo sapiens) (UniProt O60674); assay: Inhibition of human JAK2 assessed as remaining activity at 0.8 uM after 40 mins by scintillation counting
[15] = target: Mitogen-activated protein kinase 8 (Homo sapiens) (UniProt P45983); assay: Inhibition of human JNK1alpha1 assessed as remaining activity at 0.8 uM after 40 mins by scintillation counting
[16] = target: Mitogen-activated protein kinase 9 (Homo sapiens) (UniProt P45984); assay: Inhibition of human JNK2alpha2 assessed as remaining activity at 0.8 uM after 40 mins by scintillation counting
Sequence of Mitogen-activated protein kinase 9 (Homo sapiens) (P45984 whole entry, looked up): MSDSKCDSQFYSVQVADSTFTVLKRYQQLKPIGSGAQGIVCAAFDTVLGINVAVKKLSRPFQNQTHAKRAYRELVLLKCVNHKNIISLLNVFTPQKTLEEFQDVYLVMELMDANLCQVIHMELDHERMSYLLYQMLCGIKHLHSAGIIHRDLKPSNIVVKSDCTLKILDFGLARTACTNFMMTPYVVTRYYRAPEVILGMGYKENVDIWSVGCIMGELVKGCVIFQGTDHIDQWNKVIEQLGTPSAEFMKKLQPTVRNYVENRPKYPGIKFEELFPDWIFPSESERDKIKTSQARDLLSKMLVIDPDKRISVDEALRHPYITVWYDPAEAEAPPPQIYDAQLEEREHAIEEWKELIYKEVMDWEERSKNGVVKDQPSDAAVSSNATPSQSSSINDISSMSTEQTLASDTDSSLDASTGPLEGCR

[17] = target: Mitogen-activated protein kinase 1 (Homo sapiens) (UniProt P28482); assay: Inhibition of human MAPK1 assessed as remaining activity at 0.8 uM after 40 mins by scintillation counting
[18] = target: Dual specificity mitogen-activated protein kinase kinase 1 (Homo sapiens) (UniProt Q02750); assay: Inhibition of human MEK1 assessed as remaining activity at 0.8 uM after 40 mins by scintillation counting
[19] = target: Mitogen-activated protein kinase kinase kinase 9 (Homo sapiens) (UniProt P80192); assay: Inhibition of human MLK1 assessed as remaining activity at 0.8 uM after 40 mins by scintillation counting
[20] = target: Ribosomal protein S6 kinase alpha-4 (Homo sapiens) (UniProt O75676); assay: Inhibition of human MSK2 assessed as remaining activity at 0.8 uM after 40 mins by scintillation counting
Sequence of Ribosomal protein S6 kinase alpha-4 (Homo sapiens) (O75676 whole entry, looked up): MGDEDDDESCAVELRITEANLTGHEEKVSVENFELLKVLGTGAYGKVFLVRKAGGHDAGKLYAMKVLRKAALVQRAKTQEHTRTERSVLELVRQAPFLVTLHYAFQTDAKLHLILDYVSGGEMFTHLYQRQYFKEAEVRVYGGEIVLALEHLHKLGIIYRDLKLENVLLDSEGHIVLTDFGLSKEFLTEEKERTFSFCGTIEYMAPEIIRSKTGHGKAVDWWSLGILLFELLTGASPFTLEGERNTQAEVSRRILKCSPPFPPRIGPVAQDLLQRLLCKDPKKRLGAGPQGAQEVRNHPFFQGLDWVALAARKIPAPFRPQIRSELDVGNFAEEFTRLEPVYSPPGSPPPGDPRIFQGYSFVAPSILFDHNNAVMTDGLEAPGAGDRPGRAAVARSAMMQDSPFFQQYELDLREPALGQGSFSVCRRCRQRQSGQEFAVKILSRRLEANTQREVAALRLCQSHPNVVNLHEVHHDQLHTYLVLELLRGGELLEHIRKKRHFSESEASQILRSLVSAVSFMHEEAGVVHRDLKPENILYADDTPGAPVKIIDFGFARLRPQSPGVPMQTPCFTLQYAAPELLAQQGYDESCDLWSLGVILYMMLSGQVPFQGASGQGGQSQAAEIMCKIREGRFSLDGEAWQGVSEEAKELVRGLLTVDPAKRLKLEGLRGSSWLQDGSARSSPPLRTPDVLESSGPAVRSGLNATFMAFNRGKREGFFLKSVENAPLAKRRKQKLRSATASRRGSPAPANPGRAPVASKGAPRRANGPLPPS

[21] = target: Serine/threonine-protein kinase 4 (Homo sapiens) (UniProt Q13043); assay: Inhibition of human MST1 assessed as remaining activity at 0.8 uM after 40 mins by scintillation counting
[22] = target: Serine/threonine-protein kinase Nek2 (Homo sapiens) (UniProt P51955); assay: Inhibition of human NEK2 assessed as remaining activity at 0.8 uM after 40 mins by scintillation counting
[23] = target: Serine/threonine-protein kinase pim-1 (Homo sapiens) (UniProt P11309); assay: Inhibition of human Pim-1 assessed as remaining activity at 0.8 uM after 40 mins by scintillation counting
Sequence of Serine/threonine-protein kinase pim-1 (Homo sapiens) (P11309 whole entry, looked up): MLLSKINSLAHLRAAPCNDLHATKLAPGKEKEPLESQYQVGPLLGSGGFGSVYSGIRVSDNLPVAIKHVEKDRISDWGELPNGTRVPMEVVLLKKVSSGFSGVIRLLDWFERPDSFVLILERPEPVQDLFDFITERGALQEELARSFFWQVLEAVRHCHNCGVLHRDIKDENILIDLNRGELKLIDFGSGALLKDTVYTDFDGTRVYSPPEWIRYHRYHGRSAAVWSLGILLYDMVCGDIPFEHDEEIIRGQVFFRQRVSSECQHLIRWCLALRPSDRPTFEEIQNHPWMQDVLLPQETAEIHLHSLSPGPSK

[24] = target: cGMP-dependent protein kinase 1 (Homo sapiens) (UniProt Q13976); assay: Inhibition of human PKG1alpha assessed as remaining activity at 0.8 uM after 40 mins by scintillation counting
[25] = target: T1, Mitogen-activated protein kinase 14 (Homo sapiens, UniProt Q16539); assay: Inhibition of human SAPK2a assessed as remaining activity at 0.8 uM after 40 mins by scintillation counting
T1 sequence (Q16539 whole entry): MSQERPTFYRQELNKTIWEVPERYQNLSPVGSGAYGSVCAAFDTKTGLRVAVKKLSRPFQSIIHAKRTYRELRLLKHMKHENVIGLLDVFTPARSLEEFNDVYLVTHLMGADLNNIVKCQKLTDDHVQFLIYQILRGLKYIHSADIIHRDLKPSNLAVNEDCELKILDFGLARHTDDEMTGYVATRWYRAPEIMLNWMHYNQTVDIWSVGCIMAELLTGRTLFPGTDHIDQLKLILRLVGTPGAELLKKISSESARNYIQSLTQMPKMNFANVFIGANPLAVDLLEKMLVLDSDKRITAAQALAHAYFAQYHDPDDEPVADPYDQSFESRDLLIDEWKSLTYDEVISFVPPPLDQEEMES

[26] = target: Mitogen-activated protein kinase 11 (Homo sapiens) (UniProt Q15759); assay: Inhibition of human SAPK2b assessed as remaining activity at 0.8 uM after 40 mins by scintillation counting
[27] = target: Mitogen-activated protein kinase 12 (Homo sapiens) (UniProt P53778); assay: Inhibition of human SAPK3 assessed as remaining activity at 0.8 uM after 40 mins by scintillation counting
[28] = target: Mitogen-activated protein kinase 13 (Homo sapiens) (UniProt O15264); assay: Inhibition of human SAPK4 assessed as remaining activity at 0.8 uM after 40 mins by scintillation counting
[29] = target: Mitogen-activated protein kinase kinase kinase 7 (TAK1) (Homo sapiens) (UniProt O43318); assay: Inhibition of human TAK1 assessed as remaining activity at 0.8 uM after 40 mins by scintillation counting
[30] = target: T1, Mitogen-activated protein kinase 14; assay: Inhibition of anisomycin-induced p38alpha MAPK signalling in human MCF7 cells assessed as inhibition of ATF2 activation at 0.5 uM after 30 mins by SDS PAGE analysis; assay type: cell-based
Outline: (§1)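 MCF-7 cells were preincubated with the compound at the indicated doses for 30 min, then stimulated with 10 μg/mL anisomycin for another 30 min. Total cell lysates were resolved by SDS-PAGE and immunoblotted with antibodies against phosphorylated ATF2, p38 and HSP27, with tubulin as the loading control.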

[31] = target: T1, Mitogen-activated protein kinase 14; assay: Inhibition of anisomycin-induced p38alpha MAPK signalling in human MCF7 cells assessed as inhibition of ATF2 activation at 10 uM after 30 mins by SDS PAGE analysis; assay type: cell-based; outline: as §1

For CC(C)Nc1cc(-c2oc3ccccc3c(=O)c2-c2ccc(F)cc2)ccn1, the Activity (MCF7) was “inactive”, the Activity (MDA-MB-436) was “inactive” and the Activity [1] was 111%. It also gave an Activity [2] of 105%, an Activity [3] of 104% and an Activity [4] of 94%. The Activity [5] was 95%, the Activity [6] was 73% and the Activity [7] was 107%. The Activity [8] was 100%, the Activity [9] was 106% and the Activity [10] was 103%. It also gave an Activity [11] of 97%, an Activity [12] of 106% and an Activity [13] of 91%. For the same molecule, the Activity [14] was 109%, the Activity [15] was 84% and the Activity [16] was 58%. For the same molecule, the Activity [17] was 82%, the Activity [18] was 99% and the Activity [19] was 95%. It also gave an Activity [20] of 89%, an Activity [21] of 99% and an Activity [22] of 98%. The Activity [23] was 100%, the Activity [24] was 104% and the Activity [25] was -3%. It also gave an Activity [26] of -3%, an Activity [27] of 96% and an Activity [28] of 104%. It also gave an Activity [29] of 97%.

O=c1c(-c2ccc(F)cc2)c(-c2ccnc(NC3CCCCC3)c2)oc2ccccc12 was tested, and the inhibition [30] was “Active”, the Imax [31] was “Active” and the Activity (MCF7) was “inactive”. For the same molecule, the Activity (MDA-MB-436) was “inactive”, the Activity [1] was 106% and the Activity [2] was 102%. It also gave an Activity [3] of 107%, an Activity [4] of 96% and an Activity [5] of 101%. The Activity [6] was 83%, the Activity [7] was 111% and the Activity [8] was 101%. It also gave an Activity [9] of 114%, an Activity [10] of 104% and an Activity [11] of 98%. For the same molecule, the Activity [12] was 100%, the Activity [13] was 95% and the Activity [14] was 102%. For the same molecule, the Activity [15] was 96%, the Activity [16] was 71% and the Activity [17] was 87%. The Activity [18] was 104%, the Activity [19] was 101% and the Activity [20] was 95%. For the same molecule, the Activity [21] was 93%, the Activity [22] was 98% and the Activity [23] was 97%. The Activity [24] was 102%, the Activity [25] was -1% and the Activity [26] was 9%. For the same molecule, the Activity [27] was 97%, the Activity [28] was 112% and the Activity [29] was 103%.
